{"source": "ChEMBL document CHEMBL1142037", "about": "“Cyclization-activated prodrugs. Synthesis, reactivity and toxicity of dipeptide esters of paracetamol” (Bioorg Med Chem Lett, 2005)", "key": {"[1]": {"assay": "Rate constant for release of paracetamol was determined", "format": "ADME"}, "[2]": {"assay": "Half life required for the release of paracetamol", "format": "ADME"}, "[3]": {"assay": "Relative rate constant for release of paracetamol was determined", "format": "ADME"}, "Mus musculus": {"species_on_record": "Mus musculus", "assay": "Effect on glutathione levels in mice", "format": "functional", "how_it_was_run": "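Male BALB/c mice (17–21 g, 5 weeks old), four per group, given a single ip dose of 3.3 mmol/kg in 30% propyleneglycol. Controls received vehicle ip. Livers were taken 2 h after dosing and kept on ice. Reduced glutathione in liver homogenate was measured at once with DTNB and reported as µmol/g tissue.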"}}}
{"compound": "CC(=O)Nc1ccc(OC(=O)CNC(=O)[C@@H]2CCCN2)cc1.O=C(O)C(F)(F)F", "values": [{"measurement": "K obs", "setting": "[1]", "result": 0.0059, "unit": "s⁻¹"}, {"measurement": "T1/2", "setting": "[2]", "result": 2, "unit": "min"}, {"measurement": "Krelative", "setting": "[3]", "result": 0.41}]}
{"compound": "CC(=O)Nc1ccc(OC(=O)CNC(=O)[C@@H](N)C(C)C)cc1.O=C(O)C(F)(F)F", "values": [{"measurement": "Glutathione levels", "setting": "Mus musculus", "result": 3.87, "unit": "umol/g tissue"}, {"measurement": "K obs", "setting": "[1]", "result": 0.00071, "unit": "s⁻¹"}, {"measurement": "T1/2", "setting": "[2]", "result": 16, "unit": "min"}, {"measurement": "Krelative", "setting": "[3]", "result": 0.05}]}
{"compound": "CC(=O)Nc1ccc(OC(=O)CNC(=O)[C@@H](N)Cc2ccccc2)cc1.O=C(O)C(F)(F)F", "values": [{"measurement": "Glutathione levels", "setting": "Mus musculus", "result": 2.68, "unit": "umol/g tissue"}, {"measurement": "K obs", "setting": "[1]", "result": 0.000821, "unit": "s⁻¹"}, {"measurement": "T1/2", "setting": "[2]", "result": 14, "unit": "min"}, {"measurement": "Krelative", "setting": "[3]", "result": 0.06}]}
{"compound": "CC(=O)Nc1ccc(OC(=O)CN(C)C(=O)CN)cc1.O=C(O)C(F)(F)F", "values": [{"measurement": "K obs", "setting": "[1]", "result": "Too fast to be monitored"}]}
{"compound": "CC(=O)Nc1ccc(OC(=O)[C@@H](NC(=O)CN)C(C)C)cc1.O=C(O)C(F)(F)F", "values": [{"measurement": "K obs", "setting": "[1]", "result": 0.00057, "unit": "s⁻¹"}, {"measurement": "T1/2", "setting": "[2]", "result": 20, "unit": "min"}, {"measurement": "Krelative", "setting": "[3]", "result": 0.04}]}
{"compound": "CC(=O)Nc1ccc(OC(=O)[C@H](C)NC(=O)CN)cc1.O=C(O)C(F)(F)F", "values": [{"measurement": "K obs", "setting": "[1]", "result": 0.0134, "unit": "s⁻¹"}, {"measurement": "T1/2", "setting": "[2]", "result": 0.9, "unit": "min"}, {"measurement": "Krelative", "setting": "[3]", "result": 0.94}]}
{"compound": "CC(=O)Nc1ccc(OC(=O)[C@@H]2CCCN2C(=O)CN)cc1.O=C(O)C(F)(F)F", "values": [{"measurement": "K obs", "setting": "[1]", "result": "Too fast to be monitored"}]}
{"compound": "CC(=O)Nc1ccc(OC(=O)CNC(=O)CN)cc1.O=C(O)C(F)(F)F", "values": [{"measurement": "K obs", "setting": "[1]", "result": 0.0143, "unit": "s⁻¹"}, {"measurement": "T1/2", "setting": "[2]", "result": 0.8, "unit": "min"}, {"measurement": "Krelative", "setting": "[3]", "result": 1}]}
{"compound": "CNCC(=O)NCC(=O)Oc1ccc(NC(C)=O)cc1.O=C(O)C(F)(F)F", "values": [{"measurement": "K obs", "setting": "[1]", "result": "Too fast to be monitored"}]}
{"compound": "CC(=O)Nc1ccc(OC(=O)[C@H](Cc2ccccc2)NC(=O)CN)cc1.O=C(O)C(F)(F)F", "values": [{"measurement": "Glutathione levels", "setting": "Mus musculus", "result": 3.74, "unit": "umol/g tissue"}, {"measurement": "K obs", "setting": "[1]", "result": 0.00564, "unit": "s⁻¹"}, {"measurement": "T1/2", "setting": "[2]", "result": 2, "unit": "min"}, {"measurement": "Krelative", "setting": "[3]", "result": 0.4}]}
{"compound": "CC(=O)Nc1ccc(OC(=O)CNC(=O)[C@H](C)N)cc1.O=C(O)C(F)(F)F", "values": [{"measurement": "K obs", "setting": "[1]", "result": 0.0034, "unit": "s⁻¹"}, {"measurement": "T1/2", "setting": "[2]", "result": 3, "unit": "min"}, {"measurement": "Krelative", "setting": "[3]", "result": 0.24}]}
